Data on 25 molecules can be found in ChEMBL document CHEMBL1212825, “Synthesis and structure-activity relationships of N-(2-oxo-3-oxetanyl)amides as N-acylethanolamine-hydrolyzing acid amidase inhibitors” (J Med Chem, 2010).

To fix the notation:
B1: N-acylethanolamine-hydrolyzing acid amidase (Rattus norvegicus), Q5KTC7 (protein)
chain: MGTPAIRAACHGAHLALALLLLLSLSDPWLWATAPGTPPLFNVSLDAAPELRWLPMLQHYDPDFVRAAVAQVIGDRVPQWILEMIGEIVQKVESFLPQPFTSEIRGICDYLNLSLAEGVLVNLAYEASAFCTSIVAQDSQGRIYHGRNLDYPFGNALRKLTADVQFVKNGQIVFTATTFVGYVGLWTGQSPHKFTISGDERDKGWWWENMIAALSLGHSPISWLIRKTLTESEDFEAAVYTLAKTPLIADVYYIVGGTSPQEGVVITRDRGGPADIWPLDPLNGAWFRVETNYDHWEPVPKRDDRRTPAIKALNATGQAHLSLETLFQVLSVFPVYNNYTIYTTVMSAAEPDKYMTMIRNPS

The source made the active and inactive calls. No cut-off for these calls is given here. A value given as a limit tells only on which side of the number the result lay.

Substrate in one data set: O=C(N[C@H]1COC1=O)c1ccc(-c2ccccc2)cc1
Assay: not given
The settings on record: Rattus norvegicus; HEK293; 100 nM.
In general, Km refers to the concentration of substrate that gives half-maximal velocity. For the molecule B1, the Michaelis constant (Km) is 129 µM.

A further data set concerns Mus musculus. Briefly: Antiinflammatory activity in polyethylene sponges implanted mouse assessed as reduction of carrageenan-induced leukocyte infiltration compound administered into sponges.
Settings: not given
In kind it is functional, organism-based.
Consider `O=C(CCc1ccccc1)N[C@H]1COC1=O`, for which the result was Active.

For the molecule `O=C(N[C@H]1COC1=O)c1ccc(-c2ccccc2)cc1`, the result was Active.

The target in a further data set is T1, N-acylethanolamine-hydrolyzing acid amidase (Rattus norvegicus, UniProt Q5KTC7).
T1 sequence (Q5KTC7 whole entry): B1 chain
Kind of data set: Inhibition of rat recombinant NAAA expressed in HEK293 cells after 30 mins. In kind it is cell-based.
Settings: not given
The method in brief: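 Rat NAAA (full-length coding sequence cloned from rat brain cDNA, Flag-tagged) stably expressed in HEK293 cells, selected with G418 0.3 mg/mL. Enzyme taken as 105,000 g supernatant after freeze-thaw of the 12,000 g pellet. Incubated at 37 °C for 30 min in 50 mM sodium hydrogen phosphate pH 5.0 with 0.1% Triton X-100, 3 mM DTT and 50 μM heptadecenoylethanolamide substrate. IC50 reported.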
As usually defined, the IC50 is the concentration at which inhibition is half-maximal. In the case of `O=C(N[C@H]1CCOC1=O)c1ccc2ccccc2c1`, the IC50 was above 100000 nM.

With `C[C@@H]1OC(=O)[C@@H]1NC(=O)CCc1ccccc1`, the IC50 was 3200 nM.

For the molecule `CCCCCCC(=O)N[C@H]1COC1=O`, the half-maximal inhibitory concentration (IC50) stood at 460 nM.

`CCOC(=O)c1ccc2cc(C(=O)N[C@H]3COC3=O)ccc2c1`: the IC50 came out at 300 nM.

`O=C(CCc1ccccc1)N[C@@H](CO)C(=O)O`: the half-maximal inhibitory concentration (IC50) is above 100000 nM.

Take `O=C(N[C@H]1COC1=O)c1cccc2ccccc12`: the half-maximal inhibitory concentration (IC50) was found to be 50000 nM.

As to `O=C1OCC1CCCCc1ccccc1` (racemic), the 50% inhibitory concentration (IC50) worked out at 11000 nM.

As for `O=C(CCc1ccccc1)N[C@H]1CCOC1=O`, the 50% inhibitory concentration (IC50) was above 100000 nM.

For `CCc1ccc(C(=O)N[C@H]2COC2=O)cc1`, the IC50 stood at 102 nM.

For the molecule `O=C(N[C@H]1COC1=O)c1ccc2ccccc2c1`, the IC50 worked out at 160 nM.

`C[C@H]1OC(=O)[C@H]1NC(=O)CCc1ccccc1`: the IC50 was above 100000 nM.

Turning to `O=C(CCc1ccccc1)N[C@@H]1COC1=O`, the IC50 was 6000 nM.

On to `O=C(N[C@H]1COC1=O)c1ccc(OCc2ccccc2)cc1`, for which the half-maximal inhibitory concentration (IC50) worked out at 90 nM.

In the case of `O=C(Cc1ccccc1)N[C@H]1COC1=O`, the IC50 stood at 1850 nM.

As to `COc1ccc2cc(C(=O)N[C@H]3COC3=O)ccc2c1`, the IC50 stood at 400 nM.

With `O=C(CCCCCCc1ccccc1)N[C@H]1COC1=O`, the IC50 was found to be 1500 nM.

For `O=C(N[C@H]1COC1=O)c1ccccc1`, the concentration for half-maximal inhibition (IC50) is 1700 nM.

`O=C(N[C@@H]1COC1=O)c1ccc2ccccc2c1`: the concentration for half-maximal inhibition (IC50) came out at 3200 nM.

Turning to `O=C(N[C@H]1COC1=O)OCc1ccccc1`, the IC50 turned out to be 2960 nM.

For `O=C(N[C@H]1COC1=O)c1ccc(C(=O)Oc2ccccc2)cc1`, the IC50 is 300 nM.

`O=C(N[C@H]1COC1=O)c1cccc(-c2ccccc2)c1`: the IC50 is 4400 nM.

For the molecule `O=C(CCc1ccccc1)NC1CCC1`, the half-maximal inhibitory concentration (IC50) is above 100000 nM.

The next data set concerns the target T2, N-acylethanolamine-hydrolyzing acid amidase (Rattus norvegicus) (UniProt Q5KTC7).
T2 sequence (whole entry): B1 chain
Kind of data set: Inhibition of rat recombinant NAAA expressed in HEK293 cells assessed as recovered initial enzyme activity at 10 uM after 12 hrs of dialysis; values are per cent of control.
Settings: not given
As a reminder, the residual activity is what remains of the control signal, in per cent. For `O=C(CCc1ccccc1)N[C@H]1COC1=O`, the residual activity was 44%.

In the next data set the test system is Mus musculus. Briefly: Antiinflammatory activity in polyethylene sponges implanted mouse assessed as inhibition of carrageenan-induced reduction of palmitoylethanolamine level compound administered into sponges.
Settings: not given
In kind it is functional, organism-based. The method in brief: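 Mice received subcutaneous polyethylene sponges (1 cm3, 2 per mouse) under dorsal skin. Each sponge was instilled with carrageenan 1.0% in 90 μL sterile saline plus drug or vehicle (DMSO, 10 μL/sponge), with drugs given over a range of doses. PEA measured by LC/MS.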
`O=C(CCc1ccccc1)N[C@H]1COC1=O`: the Activity entry was “Dose-dependent effect”.

On to `O=C(N[C@H]1COC1=O)c1ccc(-c2ccccc2)cc1`, for which the Activity result was “Dose-dependent effect”.

Substrate in the next data set: O=C(N[C@H]1COC1=O)c1ccc(-c2ccccc2)cc1
Assay: not given
The following applies: Rattus norvegicus; HEK293; 100 nM. This is another data set of the same source.
By Vmax is commonly meant the rate approached at saturating substrate. For the molecule B1, the Vmax is 10.8 nmol/min.

Substrate in a further data set: O=C(N[C@H]1COC1=O)c1ccc(-c2ccccc2)cc1
Assay: not given
The settings on record: Rattus norvegicus; HEK293; 200 nM.
As for B1, the Km turned out to be 156 µM.

Substrate in the next data set: O=C(N[C@H]1COC1=O)c1ccc(-c2ccccc2)cc1
Assay: not given
The settings on record: Rattus norvegicus; HEK293; 200 nM. The source holds these as a separate data set.
On to B1, for which the Vmax amounted to 6.2 nmol/min.
